Reference: ChEMBL document CHEMBL5252603, “Discovery of 2-aminoquinolone acid derivatives as potent inhibitors of SARS-CoV-2” (Bioorg Med Chem Lett, 2023)

Key:
[1] = system: Vero; assay: Cytotoxicity against african green monkey Vero cells; type: toxicity, cell-based; conditions: chlorocebus sabaeus
Procedure, shortened: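 Uninfected Vero cells were tested in parallel with the antiviral immunocytochemistry assay. CC50 was derived from at least two independent experiments.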

[2] = Selectivity index, ratio of CC50 for african green monkey Vero cells to EC50 for Severe acute respiratory syndrome coronavirus 2; type: toxicity; conditions: read-out: Ratio CC50/EC50
[3] = system: SARS-CoV-2; assay: Antiviral activity against Severe acute respiratory syndrome coronavirus 2 infected in Vero cells; type: functional, organism-based; conditions: Severe acute respiratory syndrome coronavirus 2, Vero
[4] = Microsomal stability in mouse liver microsomes assessed as compound remaining after 30 mins in presence of NADPH; type: ADME, Microsome; conditions: read-out: Stability
[5] = Microsomal stability in rat liver microsomes assessed as compound remaining after 30 mins in presence of NADPH; type: ADME, Microsome; conditions: read-out: Stability
[6] = target: Voltage-gated inwardly rectifying potassium channel KCNH2 (Homo sapiens, UniProt Q12809); assay: Binding affinity to human ERG; type: toxicity
Chain of Voltage-gated inwardly rectifying potassium channel KCNH2 (Q12809 whole entry): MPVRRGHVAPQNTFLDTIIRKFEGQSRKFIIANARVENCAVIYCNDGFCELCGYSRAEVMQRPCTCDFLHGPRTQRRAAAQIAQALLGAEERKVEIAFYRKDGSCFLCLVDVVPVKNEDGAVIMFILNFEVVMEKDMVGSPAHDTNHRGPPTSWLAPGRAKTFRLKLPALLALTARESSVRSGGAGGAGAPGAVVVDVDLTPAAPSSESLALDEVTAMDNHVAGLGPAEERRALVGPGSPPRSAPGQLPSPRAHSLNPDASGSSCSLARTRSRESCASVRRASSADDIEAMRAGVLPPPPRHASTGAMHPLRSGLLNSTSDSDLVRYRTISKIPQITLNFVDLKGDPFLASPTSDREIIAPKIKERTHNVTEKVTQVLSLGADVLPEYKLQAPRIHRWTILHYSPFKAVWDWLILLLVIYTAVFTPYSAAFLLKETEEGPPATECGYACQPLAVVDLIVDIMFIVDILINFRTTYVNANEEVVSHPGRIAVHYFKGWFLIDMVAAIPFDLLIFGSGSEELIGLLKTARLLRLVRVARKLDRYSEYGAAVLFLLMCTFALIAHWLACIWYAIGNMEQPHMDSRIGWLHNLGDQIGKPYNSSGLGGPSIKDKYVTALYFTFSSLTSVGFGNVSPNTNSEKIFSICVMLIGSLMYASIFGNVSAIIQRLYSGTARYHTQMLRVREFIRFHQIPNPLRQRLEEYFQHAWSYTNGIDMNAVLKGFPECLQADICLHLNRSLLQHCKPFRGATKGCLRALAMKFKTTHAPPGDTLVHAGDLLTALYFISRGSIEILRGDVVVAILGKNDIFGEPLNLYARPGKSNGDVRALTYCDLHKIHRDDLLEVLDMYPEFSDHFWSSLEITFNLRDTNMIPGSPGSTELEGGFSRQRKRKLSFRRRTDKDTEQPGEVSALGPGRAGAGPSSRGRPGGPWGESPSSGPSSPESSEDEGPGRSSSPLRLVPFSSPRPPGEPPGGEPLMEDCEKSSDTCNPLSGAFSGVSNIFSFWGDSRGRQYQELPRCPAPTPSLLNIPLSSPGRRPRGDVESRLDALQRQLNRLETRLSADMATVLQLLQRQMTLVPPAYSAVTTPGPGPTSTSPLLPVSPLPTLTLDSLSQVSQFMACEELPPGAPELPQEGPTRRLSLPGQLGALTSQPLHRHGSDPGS
Procedure, shortened: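 hERG fluorescence polarization ligand-binding assay; IC50 read-out.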

[7] = system: CHO-K1; assay: Cytotoxicity against CHO-K1 cells; type: toxicity, cell-based, Cricetulus griseus; conditions: chinese hamster
Procedure, shortened: (§1)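 Cell viability was measured by the EZ-Cytox assay, with CC50 as the read-out. Cell lines: HFL-1, human embryonic lung; L929, mouse fibroblast; NIH 3T3, mouse embryonic fibroblast; CHO-K1, Chinese hamster ovary.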

[8] = Microsomal stability in human liver microsomes assessed as compound remaining after 30 mins in presence of NADPH; type: ADME, Microsome; conditions: read-out: Stability
[9] = target: T1, CYP1A2 (Homo sapiens, UniProt P05177); assay: Inhibition of human CYP1A2 at 10 uM relative to control; type: ADME
T1 sequence (P05177 whole entry): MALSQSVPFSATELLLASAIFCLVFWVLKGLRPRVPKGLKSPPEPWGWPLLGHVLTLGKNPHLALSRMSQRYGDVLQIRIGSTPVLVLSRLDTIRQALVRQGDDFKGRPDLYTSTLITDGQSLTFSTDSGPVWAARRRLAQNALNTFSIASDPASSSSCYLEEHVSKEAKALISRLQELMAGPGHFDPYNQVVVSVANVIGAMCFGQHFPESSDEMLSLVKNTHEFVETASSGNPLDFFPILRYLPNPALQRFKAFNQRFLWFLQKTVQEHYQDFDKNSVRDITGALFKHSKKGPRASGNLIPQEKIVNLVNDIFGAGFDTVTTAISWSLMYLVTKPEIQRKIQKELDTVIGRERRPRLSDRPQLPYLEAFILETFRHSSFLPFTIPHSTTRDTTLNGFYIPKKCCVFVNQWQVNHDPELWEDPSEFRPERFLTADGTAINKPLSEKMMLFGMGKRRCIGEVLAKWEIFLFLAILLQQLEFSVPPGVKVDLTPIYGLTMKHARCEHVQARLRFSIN

[10] = system: NIH3T3; assay: Cytotoxicity against mouse NIH3T3 cells; type: toxicity, cell-based; procedure, shortened: as §1
[11] = target: CYP2C9 (Homo sapiens, UniProt P11712); assay: Inhibition of human CYP2C9 at 10 uM relative to control; type: ADME
Chain of CYP2C9 (P11712 whole entry): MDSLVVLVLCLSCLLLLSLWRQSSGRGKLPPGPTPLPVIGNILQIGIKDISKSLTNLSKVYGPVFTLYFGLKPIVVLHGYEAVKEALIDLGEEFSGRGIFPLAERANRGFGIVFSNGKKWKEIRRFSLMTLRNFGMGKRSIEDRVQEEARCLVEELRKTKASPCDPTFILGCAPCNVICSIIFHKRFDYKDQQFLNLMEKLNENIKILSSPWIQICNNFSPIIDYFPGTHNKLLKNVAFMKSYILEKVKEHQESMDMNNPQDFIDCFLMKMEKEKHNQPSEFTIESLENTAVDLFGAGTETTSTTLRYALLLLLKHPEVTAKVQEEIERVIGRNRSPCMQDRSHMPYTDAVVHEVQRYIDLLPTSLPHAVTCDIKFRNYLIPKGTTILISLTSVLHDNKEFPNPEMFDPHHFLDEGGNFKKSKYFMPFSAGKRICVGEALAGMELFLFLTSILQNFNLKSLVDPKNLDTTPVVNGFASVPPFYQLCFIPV

[12] = target: CYP3A4 (Homo sapiens, UniProt P08684); assay: Inhibition of human CYP3A4 at 10 uM relative to control; type: ADME
Chain of CYP3A4 (P08684 whole entry): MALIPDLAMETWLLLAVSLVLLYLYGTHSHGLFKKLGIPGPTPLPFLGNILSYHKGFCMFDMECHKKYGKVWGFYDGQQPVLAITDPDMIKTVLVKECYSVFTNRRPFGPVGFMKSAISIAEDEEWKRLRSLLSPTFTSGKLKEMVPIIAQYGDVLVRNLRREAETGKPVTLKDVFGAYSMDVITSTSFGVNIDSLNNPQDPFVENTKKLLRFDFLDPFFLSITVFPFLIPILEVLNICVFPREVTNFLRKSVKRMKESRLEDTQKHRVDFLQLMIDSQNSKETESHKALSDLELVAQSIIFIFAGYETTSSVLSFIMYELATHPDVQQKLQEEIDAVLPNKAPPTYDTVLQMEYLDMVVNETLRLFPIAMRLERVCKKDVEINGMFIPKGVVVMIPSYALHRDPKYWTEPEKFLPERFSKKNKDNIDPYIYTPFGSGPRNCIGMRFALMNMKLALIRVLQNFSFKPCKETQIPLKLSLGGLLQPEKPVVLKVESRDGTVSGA

[13] = system: HFL1; assay: Cytotoxicity against human HFL1 cells; type: toxicity, cell-based; procedure, shortened: as §1
[14] = Microsomal stability in dog liver microsomes assessed as compound remaining after 30 mins in presence of NADPH; type: ADME, Canis lupus familiaris, Microsome; conditions: read-out: Stability
[15] = target: CYP2D6 (Homo sapiens, UniProt P10635); assay: Inhibition of human CYP2D6 at 10 uM relative to control; type: ADME
Chain of CYP2D6 (P10635 whole entry): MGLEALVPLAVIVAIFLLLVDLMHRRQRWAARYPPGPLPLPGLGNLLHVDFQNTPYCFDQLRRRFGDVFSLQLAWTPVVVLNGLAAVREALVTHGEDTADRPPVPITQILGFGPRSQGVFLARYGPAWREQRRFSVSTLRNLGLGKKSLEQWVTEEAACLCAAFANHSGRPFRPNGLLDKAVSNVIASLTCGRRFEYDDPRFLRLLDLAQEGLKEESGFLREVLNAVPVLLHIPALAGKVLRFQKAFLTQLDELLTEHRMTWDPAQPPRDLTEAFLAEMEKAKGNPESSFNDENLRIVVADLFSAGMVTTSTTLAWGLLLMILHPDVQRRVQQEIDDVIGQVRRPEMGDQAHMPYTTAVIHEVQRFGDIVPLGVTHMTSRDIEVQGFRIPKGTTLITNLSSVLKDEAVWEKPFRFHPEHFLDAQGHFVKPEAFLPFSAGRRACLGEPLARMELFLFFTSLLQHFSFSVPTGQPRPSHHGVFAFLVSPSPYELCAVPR

[16] = system: L929; assay: Cytotoxicity against mouse L929 cells; type: toxicity, cell-based; procedure, shortened: as §1
[17] = target: CYP2C19 (Homo sapiens, UniProt P33261); assay: Inhibition of human CYP2C19 at 10 uM relative to control; type: ADME
Chain of CYP2C19 (P33261 whole entry): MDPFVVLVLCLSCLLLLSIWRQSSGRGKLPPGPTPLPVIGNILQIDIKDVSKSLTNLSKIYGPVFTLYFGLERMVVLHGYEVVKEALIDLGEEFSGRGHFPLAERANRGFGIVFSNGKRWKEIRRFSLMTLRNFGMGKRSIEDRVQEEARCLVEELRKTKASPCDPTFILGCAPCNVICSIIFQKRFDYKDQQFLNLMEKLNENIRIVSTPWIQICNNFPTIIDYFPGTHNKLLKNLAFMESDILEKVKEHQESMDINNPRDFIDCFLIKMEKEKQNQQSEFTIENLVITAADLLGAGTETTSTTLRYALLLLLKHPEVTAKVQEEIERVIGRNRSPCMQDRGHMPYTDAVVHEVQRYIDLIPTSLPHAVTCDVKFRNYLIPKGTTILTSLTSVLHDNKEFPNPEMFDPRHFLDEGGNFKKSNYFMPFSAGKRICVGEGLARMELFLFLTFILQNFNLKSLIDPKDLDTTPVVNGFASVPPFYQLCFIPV

SMILES	CC50 [1]	selectivity ratio [2]	EC50 [3]	also measured
CCC(CC)COC(=O)[C@H](C)N[P@](=O)(OC[C@H]1O[C@@](C#N)(c2ccc3c(N)ncnn23)[C@H](O)[C@@H]1O)Oc1ccccc1	> 25 µM	–	–	–
CC(C)(C)[C@H](NC(=O)C(F)(F)F)C(=O)N1C[C@H]2[C@@H]([C@H]1C(=O)N[C@H](C#N)C[C@@H]1CCNC1=O)C2(C)C	> 25 µM	–	–	–
COC(=O)c1c([S+](C)[O-])[nH]c2cc(Cl)ccc2c1=O (stereo not drawn)	12 µM	1.3	9.4 µM	–
CN(C)CCCNc1[nH]c2cc(Cl)ccc2c(=O)c1C(=O)O	> 25 µM	1	> 25 µM	–
O=C(O)c1c(Nc2cccc(F)c2)[nH]c2cc(Cl)ccc2c1=O	> 25 µM	16	1.5 µM	remaining at 0.5 h [4]: 24%; remaining at 0.5 h [5]: 14%; IC50 [6]: > 100 µM; CC50 [7]: 55 µM; remaining at 0.5 h [8]: 62%; inhibition at 10 µM [9]: 72%; CC50 [10]: 67 µM; inhibition at 10 µM [11]: 59%; inhibition at 10 µM [12]: < 1%; CC50 [13]: 48 µM; remaining at 0.5 h [14]: 65%; inhibition at 10 µM [15]: 3%; CC50 [16]: > 100 µM; inhibition at 10 µM [17]: 9%
O=C(O)c1c(Nc2cccc(F)c2)[nH]c2ccccc2c1=O	> 25 µM	6.2	4 µM	–
O=C(O)c1c(Nc2cccc(F)c2)[nH]c2ccc(Cl)cc2c1=O	> 25 µM	17	1.5 µM	–
O=c1cc(Nc2cccc(F)c2)[nH]c2cc(F)c(F)cc12	> 25 µM	1	> 25 µM	–
COC(=O)c1c([S+](C)[O-])[nH]c2ccccc2c1=O (stereo not drawn)	> 25 µM	1.9	13.4 µM	–
COc1ccc2[nH]c(Nc3cccc(F)c3)c(C(=O)O)c(=O)c2c1	> 25 µM	7.6	3.3 µM	–
CNC(=O)c1c(Nc2cccc(F)c2)[nH]c2cc(Cl)ccc2c1=O	> 25 µM	3.2	7.9 µM	–
O=C(O)c1c(Nc2ccc(F)cc2)[nH]c2ccc(Cl)cc2c1=O	> 25 µM	8.9	2.8 µM	–
O=C(O)c1c(Nc2cccc(F)c2)[nH]c2cc(F)c(F)cc2c1=O	> 25 µM	7.5	3.3 µM	–
O=C(O)c1c(Nc2ccc(F)cc2)[nH]c2cc(F)c(F)cc2c1=O	> 25 µM	7.2	3.5 µM	–
O=C(O)c1c(NC2CCCCC2)[nH]c2cc(Cl)ccc2c1=O	> 25 µM	5.7	4.4 µM	–
CCN(CC)CCCC(C)Nc1ccnc2cc(Cl)ccc12 (stereo not drawn) [CHLOROQUINE]	> 25 µM	3	8.2 µM	–
